Assay results gathered from unrelated publications.
Protocols differ between the studies behind these lines. Values after ≈ are worked out from the molar mass of the structure shown.

COc1ccc(Nc2cnnc3cc(-c4ccc(N5CCN(C)CC5)cc4)ccc23)nc1  EC50 (Trypanosoma cruzi; parasite growth; C2C12; intracellular, amastigote): 2.1 µM
COC(=O)N[C@H](C(=O)N1CC2(CC2)C[C@H]1c1nc(-c2ccc3c(c2)C(F)(F)c2cc(-c4ccc5[nH]c([C@@H]6[C@H]7CC[C@H](C7)N6C(=O)[C@@H](NC(=O)OC)C(C)C)nc5c4)ccc2-3)c[nH]1)C(C)C  IC50 (Trypanosoma cruzi; parasite growth; Vero, TULAHUEN; 72 h, intracellular, amastigote): 60 nM
CC1(C)S[C@@H]2[C@H](NC(=O)[C@H](N)c3ccccc3)C(=O)N2[C@H]1C(=O)O  MIC (Staphylococcus haemolyticus; microbial growth; clinical isolate): > 200 µg/mL
O=C(Cn1ccnc1[N+](=O)[O-])NCc1ccccc1  IC50 (Trypanosoma cruzi; parasite growth; LLC-MK2; 48 h, intracellular, amastigote): 0.71 µg/mL
CN1CCN(c2ncc(-c3ccc4nncc(Nc5ncccn5)c4c3)cn2)CC1  EC50 (Trypanosoma cruzi; parasite growth; C2C12; intracellular, amastigote): > 10 µM
CN[C@H](CC(C)C)C(=O)N[C@H]1C(=O)N[C@@H](CC(N)=O)C(=O)N[C@H]2C(=O)N[C@H]3C(=O)N[C@H](C(=O)N[C@H](C(=O)O)c4cc(O)cc(O)c4-c4cc3ccc4O)[C@H](O)c3ccc(c(Cl)c3)Oc3cc2cc(c3O[C@@H]2O[C@H](CO)[C@@H](O)[C@H](O)[C@H]2O[C@H]2C[C@](C)(N)[C@H](O)[C@H](C)O2)Oc2ccc(cc2Cl)[C@H]1O  MIC (Staphylococcus haemolyticus; microbial growth; clinical isolate): 0.78 µg/mL (≈ 0.538 µM)
OC(Cn1cncn1)(Cn1cncn1)c1ccc(F)cc1F  MIC (Alternaria alternata; microbial growth, broth dilution): 10 µg/mL (≈ 32.7 µM)
CC[C@@H]1/C=C(\C)C[C@H](C)C[C@H](OC)[C@H]2O[C@@](O)(C(=O)C(=O)N3CCCC[C@H]3C(=O)O[C@H](/C(C)=C/[C@@H]3CC[C@H](Cl)[C@H](OC)C3)[C@H](C)[C@@H](O)CC1=O)[C@H](C)C[C@@H]2OC  IC50 (Trypanosoma cruzi; parasite growth; Vero, TULAHUEN; 72 h, intracellular, amastigote): 2130 nM
CN1CCN(c2ncc(-c3ccc4nncc(Nc5cnccn5)c4c3)cn2)CC1  EC50 (Trypanosoma cruzi; parasite growth; C2C12; intracellular, amastigote): > 10 µM
CC1CCC(C(C)C)C(OC2=C(Cl)C(=O)c3ccccc3C2=O)C1 (stereo not shown)  MIC (Alternaria alternata; microbial growth, broth dilution): 12 µg/mL (≈ 34.6 µM)
